We go through one compound from ChEMBL document CHEMBL4765233, “From Lead to Drug Candidate: Optimization of 3-(Phenylethynyl)-1H-pyrazolo[3,4-d]pyrimidin-4-amine Derivatives as Agents for the Treatment of Triple Negative Breast Cancer” (J Med Chem, 2016).

Broadly, the pIC50 is the IC50 on a negative log10 scale, so that one unit is a factor of ten. As usually defined, the AUC(0-inf) is total exposure, with the tail of the curve extrapolated. As a reminder, the inhibition in vivo is the change of the read-out against control, counted positive when it falls.

One data set has as its system PLC-PRF-5. Briefly: Antiproliferative activity against human PLC-PRF-5 cells assessed as reduction in cell viability incubated for 72 hrs by MTT assay. It is filed as functional, cell-based. The settings on record: PLC-PRF-5, 72 h. Summed up:
(§1)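 MTT viability assay. ATCC cell lines were grown in designated medium with 10% FBS at 37 °C, 5% CO2. Cells seeded at 1500−30000 per well and incubated 24 h, then exposed to compound (0−10 μg/mL) for 72 h. MTT added for 2−4 h. Formazan dissolved in DMSO (adherent) or acidified SDS overnight (suspension), absorbance read at 570 nm. Triplicates; IC50 calculated.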

The subject of the next data set is Mus musculus. The data set can be described thus: In vivo inhibition of ERK in SCID mouse xenografted with human MDA-MB-231 cells assessed as reduction in phosphorylation of ERK in tumor tissue at 40 mg/kg, po QD for 21 days by immunohistochemical analysis. The data set is classed as functional, organism-based. The note with it: dose 40.0 mg/kg/day, time 21.0 day. Summed up: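 Tumors taken from xenografted SCID mice dosed orally at 40 mg/kg/q.d. or given control; mice euthanized at set times. Tumors formalin-fixed and paraffin-embedded, stained by immunohistochemistry for phospho-proteins, and imaged by light microscopy.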

A short description of data set [1]: AUC (0 to infinity) in Sprague-Dawley rat at 10 mg/kg, po administered via gavage by LC-MS analysis. It is filed as ADME, organism-based. The arrangement: time infinity, route oral, dose 10 mg/kg. The note with it: in vivo.
The nature of data set [2]: Toxicity in SCID mouse xenografted with MDA-MB-231 cells assessed as change in body weight at 40 mg/kg, po qd for 15 days and measured every 3 days. It is filed as organism-based. The settings on record: in vivo, 360 h, dose 40 mg/kg/day, time 15 day.
Data set [3] can be described thus: Inhibition of human recombinant EGFR T790M/L858R mutant (696 to end residues) using GGMEDIYFEFMGGKKK as substrate incubated for 40 mins in presence of [gamma33P-ATP] by radiometric scintillation counting analysis. An outline of the steps:
(§2)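 Radiometric kinase assay run as an external profiling service, with ATP at the Km of each kinase. IC50 values are means of two independent experiments.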

The target of data set [4] is Platelet-derived growth factor receptor alpha (Homo sapiens, UniProt P16234). Briefly: Inhibition of human recombinant PDGFRalpha (550 to end residues) using poly(Glu, Tyr)4:1 as substrate incubated for 40 mins in presence of [gamma33P-ATP] by radiometric scintillation counting analysis. Summed up: as §2
Chain of Platelet-derived growth factor receptor alpha (P16234 whole entry): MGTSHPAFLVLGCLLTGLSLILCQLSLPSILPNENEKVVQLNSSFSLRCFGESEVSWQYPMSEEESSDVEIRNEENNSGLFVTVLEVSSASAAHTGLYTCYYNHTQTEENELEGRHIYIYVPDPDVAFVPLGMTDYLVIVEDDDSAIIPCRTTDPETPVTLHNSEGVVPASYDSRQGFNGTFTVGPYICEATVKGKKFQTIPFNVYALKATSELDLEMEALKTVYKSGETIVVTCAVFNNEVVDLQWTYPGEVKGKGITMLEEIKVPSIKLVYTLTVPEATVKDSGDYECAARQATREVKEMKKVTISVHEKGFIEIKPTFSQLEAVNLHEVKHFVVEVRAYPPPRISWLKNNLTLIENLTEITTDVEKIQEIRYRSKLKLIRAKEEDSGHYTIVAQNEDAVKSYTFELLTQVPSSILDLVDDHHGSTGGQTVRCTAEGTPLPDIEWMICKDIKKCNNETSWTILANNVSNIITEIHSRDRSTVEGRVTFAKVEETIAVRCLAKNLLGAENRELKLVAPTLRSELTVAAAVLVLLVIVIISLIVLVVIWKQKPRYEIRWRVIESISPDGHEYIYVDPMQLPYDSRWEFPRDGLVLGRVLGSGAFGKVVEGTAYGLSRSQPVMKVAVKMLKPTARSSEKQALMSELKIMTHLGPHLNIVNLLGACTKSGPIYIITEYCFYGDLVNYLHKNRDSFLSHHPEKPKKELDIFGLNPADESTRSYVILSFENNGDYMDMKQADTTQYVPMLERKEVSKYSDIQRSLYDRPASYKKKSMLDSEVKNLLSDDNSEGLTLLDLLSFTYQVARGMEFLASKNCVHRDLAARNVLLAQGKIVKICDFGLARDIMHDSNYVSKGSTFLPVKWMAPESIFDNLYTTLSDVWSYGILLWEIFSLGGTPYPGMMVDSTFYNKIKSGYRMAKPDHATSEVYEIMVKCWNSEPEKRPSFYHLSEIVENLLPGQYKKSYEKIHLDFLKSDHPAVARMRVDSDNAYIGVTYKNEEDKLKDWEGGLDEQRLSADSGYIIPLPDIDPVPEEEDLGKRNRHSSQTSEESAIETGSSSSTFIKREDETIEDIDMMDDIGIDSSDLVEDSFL
The nature of data set [5]: Toxicity against SCID mouse xenografted with human MDA-MB-435 cells assessed as change in body weight at 10 to 40 mg/kg, po QD for 21 days and measured every 3 days. It is filed as organism-based. The settings on record: in vivo, 504 h, dose 10-40 mg/kg/day, time 21 day. An outline of the steps:
(§3)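 Exponential-phase cells washed and injected subcutaneously (5 × 10^6 cells in 100 μL) into 5–6-week SCID mice. At 150–200 mm3, mice randomised to groups of 6. Oral dosing daily in water with 25% PEG400 and 5% DMSO; paclitaxel 10 mg/kg weekly by tail vein. Body weight measured every 3 days and side effects checked daily.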
In general terms: A xenograft is tissue or cells of one species grown in another, often human tumour cells in immunodeficient mice.

The target of data set [6] is Receptor tyrosine-protein kinase erbB-2 (Homo sapiens, UniProt P04626, G778D). The data set can be described thus: Inhibition of human recombinant ERBB2 G778D mutant (676 to end residues) using poly(Glu,Tyr)4:1 as substrate incubated for 40 mins in presence of [gamma33P-ATP] by radiometric scintillation counting analysis.
Chain of Receptor tyrosine-protein kinase erbB-2 (P04626 23-1255 G778D limits assumed): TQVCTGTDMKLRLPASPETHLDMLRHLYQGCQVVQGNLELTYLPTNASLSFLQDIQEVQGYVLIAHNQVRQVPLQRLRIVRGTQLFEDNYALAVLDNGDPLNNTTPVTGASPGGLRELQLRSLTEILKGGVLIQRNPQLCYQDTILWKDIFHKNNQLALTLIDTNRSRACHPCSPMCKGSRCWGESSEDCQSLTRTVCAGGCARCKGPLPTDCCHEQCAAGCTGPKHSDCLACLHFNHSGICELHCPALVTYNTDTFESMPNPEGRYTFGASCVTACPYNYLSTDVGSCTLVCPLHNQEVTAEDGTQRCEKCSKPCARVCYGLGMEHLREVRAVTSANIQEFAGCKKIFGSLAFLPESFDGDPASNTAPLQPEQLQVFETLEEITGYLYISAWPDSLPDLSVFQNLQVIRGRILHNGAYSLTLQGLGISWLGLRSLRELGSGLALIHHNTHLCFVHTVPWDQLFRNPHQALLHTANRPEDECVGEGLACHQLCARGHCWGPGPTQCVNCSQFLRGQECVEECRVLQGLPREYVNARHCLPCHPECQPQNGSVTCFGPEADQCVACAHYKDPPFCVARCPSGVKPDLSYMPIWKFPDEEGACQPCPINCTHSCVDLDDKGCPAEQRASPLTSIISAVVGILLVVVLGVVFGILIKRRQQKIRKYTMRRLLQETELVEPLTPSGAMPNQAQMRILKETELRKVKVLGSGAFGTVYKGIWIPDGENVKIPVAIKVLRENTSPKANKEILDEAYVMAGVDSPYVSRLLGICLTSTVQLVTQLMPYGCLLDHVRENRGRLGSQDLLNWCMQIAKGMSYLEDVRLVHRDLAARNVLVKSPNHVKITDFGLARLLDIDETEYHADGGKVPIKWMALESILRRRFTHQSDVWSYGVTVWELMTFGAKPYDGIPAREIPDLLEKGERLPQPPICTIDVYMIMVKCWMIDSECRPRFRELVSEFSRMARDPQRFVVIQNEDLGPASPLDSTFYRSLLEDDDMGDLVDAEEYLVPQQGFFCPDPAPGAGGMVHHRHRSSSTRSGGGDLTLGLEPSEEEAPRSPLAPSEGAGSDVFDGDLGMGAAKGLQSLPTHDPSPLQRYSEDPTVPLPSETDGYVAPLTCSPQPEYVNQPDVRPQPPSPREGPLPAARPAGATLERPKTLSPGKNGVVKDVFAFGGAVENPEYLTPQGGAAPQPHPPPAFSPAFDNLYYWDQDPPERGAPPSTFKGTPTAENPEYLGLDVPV
Data set [7] concerns MDA-MB-231. Briefly: Inhibition of tumor mitotic index in SCID mouse xenografted with human MDA-MB-231 cells assessed as reduction in Ki67 expression at 40 mg/kg, po QD for 21 days by immunohistochemical staining analysis. The data set is classed as functional, organism-based. The note with it: dose 40.0 mg/kg/day, time 21.0 day. An outline of the steps: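 SCID mice carried subcutaneous MDA-MB-231 xenografts (5 × 10^6 cells in 100 μL). Oral dosing in water with 25% PEG400 and 5% DMSO began at 150–200 mm3. Tumours were removed at the end of study, formalin-fixed and paraffin-embedded, then immunostained.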

For the next data set, the species on record is Danio rerio. Briefly: Antiangiogenesis activity in EGFP-labelled zebrafish embryo assessed as reduction in formation of dorsal aorta at 1.25 to 5 uM incubated for overnight by fluorescence microscopic analysis. It is filed as functional, organism-based. The note with it: dose 1.25-5 µM. Summed up:
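Transgenic FLK:EGFP zebrafish kept at 28 °C, pH 7.2−7.4, 14 h light/10 h dark. Embryos at 30 hpf incubated overnight with compound at 1.25, 2.5 or 5 μM beside a blank control. Fish anaesthetized, then vessels imaged by fluorescence microscopy.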

Data set [8] has as its system MDA-MB-231. The data set can be described thus: Antitumor activity against human MDA-MB-231 cells xenografted in SCID mouse assessed as tumor growth inhibition at 40 mg/kg, po qd for 15 days and measured every 3 days. The data set is classed as functional. The note with it: MDA-MB-231, po, 360 h, time 15 day. An outline of the steps:
(§4)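 SCID mice (5−6 weeks) injected subcutaneously with 100 μL of cells at 5 × 10^7/mL. At 150−200 mm3 mice randomized, 6 per group. Oral compounds given in water with 25% PEG400 plus 5% DMSO; paclitaxel given 10 mg/kg/week iv. Tumor volume a×b²/2 and body weight measured every 3 days. Inhibition rate (c−d)/c×100% against vehicle control.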

The nature of data set [9]: Metabolic stability in dog liver microsomes assessed as parent compound remaining at 1 uM measured after 60 mins in presence of NADPH by HPLC-MS/MS analysis. The note with it: read-out: Stabilty. The data set is classed as ADME, Canis lupus familiaris, Microsome. An outline of the steps: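 Compound at 1 μM incubated with 0.5 mg/mL liver microsomes and 1 mM NADPH. Samples taken at 0, 10, 15, 30, 45 and 60 min and quenched with acetonitrile. After centrifugation, supernatant analysed by HPLC-MS/MS, with percent parent remaining relative to the 0 min area.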

Data set [10] has as its system MDA-MB-231. The data set can be described thus: Induction of apoptosis in human MDA-MB-231 cells assessed as live cells at 0.01 uM incubated for 24 hrs by annexin V-FITC and propidium iodide staining based flow cytometry analysis (reference value: 96.95 %). It is filed as functional. (In general: A flow cytometer gives signals particle by particle.)
Data set [11] relates to MDA-MB-231. Briefly: Induction of apoptosis in human MDA-MB-231 cells assessed as late apoptotic cells at 0.01 uM incubated for 24 hrs by annexin V-FITC and propidium iodide staining based flow cytometry analysis (reference value: 0.85 %). The data set is classed as functional.
Another data set concerns HepG2. The data set can be described thus: Antiproliferative activity against human HepG2 cells assessed as reduction in cell viability incubated for 72 hrs by MTT assay. The data set is classed as ADME, cell-based. The settings on record: HepG2, 72 h. Background: Tetrazolium assays rely on reduction of a dye to a coloured formazan, in cell work by metabolically active cells.

Data set [12] relates to MDA-MB-231. Briefly: Inhibition of MEK phosphorylation in human MDA-MB-231 cells at 0.01 to 0.3 uM incubated for 20 hrs by Western blot analysis. It is filed as cell-based. The note with it: dose 0.01-0.3 µM. An outline of the steps: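 MDA-MB-231 cells treated with a series of concentrations for 20 h at 37 °C. Cells washed with ice-cold saline and lysed in RIPA buffer with protease cocktail. Lysates cleared at 12000 rpm for 10 min at 4 °C and protein quantified by Bradford. Equal protein separated by SDS-PAGE, transferred to PVDF and probed with antibodies.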

The test system of the next data set is ZR-75-1. Briefly: Antiproliferative activity against human ZR-75-1 cells assessed as reduction in cell viability incubated for 72 hrs by MTT assay. It is filed as functional, cell-based. The settings on record: ZR-75-1, 72 h. An outline of the steps:
as §1

A short description of data set [13]: Toxicity against SCID mouse xenografted with human MDA-MB-231 cells assessed as change in body weight at 10 to 40 mg/kg, po QD for 21 days and measured every 3 days. The data set is classed as organism-based. The note with it: in vivo, 504 h, dose 10-40 mg/kg/day, time 21 day. An outline of the steps: as §3
Data set [14] deals with MDA-MB-231. The data set can be described thus: Antitumor activity against human MDA-MB-231 cells xenografted in SCID mouse assessed as tumor growth inhibition at 40 mg/kg, po qd for 21 days and measured every 3 days. The data set is classed as functional. The settings on record: MDA-MB-231, po, 504 h, time 21 day. An outline of the steps:
as §4

pIC50: −log10 of the molar value. The source made the active and inactive calls. The calls are words filed in the database; no cut-off is given here. A value given as a limit tells only on which side of the number the result lay.

For the compound `Cc1ccc(NC(=O)c2ccc(C)c(C(F)(F)F)c2)cc1C#Cc1nn([C@H]2CC[C@H](O)CC2)c2ncnc(N)c12`, the pIC50 was 5.00 with PLC-PRF-5; 8.10 in data set [3]; 5.89 in data set [4]; 6.78 in [6]; under 5.00 in the data set with HepG2; 5.00 with ZR-75-1. The inhibition entry in the data set on Mus musculus, with MDA-MB-231 [7] and in the data set with MDA-MB-231 [12] was “Active” in each case. Besides, the total exposure AUC(0-inf) in data set [1] was 2950 ng·h/mL. For the same compound, the Activity in data set [2] is on record as 3.4%; in [5], “Non-Toxic”; in the data set with MDA-MB-231 [10] it was 91.3%; in the data set on MDA-MB-231 [11] it was 3.23%; in [13] it was “Non-Toxic”. In addition, in the data set filed under Danio rerio, the result was inactive. In addition, the inhibition in vivo at 40 mg/kg/day in the data set on MDA-MB-231 [8] was determined as 96.2%; with MDA-MB-231 [14], 100%. In data set [9], the remaining at 1 h, 1 µM was over 90%.
